One assay has as its system P388. The assay is described as follows: Cytotoxicity against mouse P388 cells by MTT assay. Type of assay: functional, cell-based. On the technique in general: Tetrazolium dyes change colour on reduction, which living cells bring about.
In the next assay the test system is A549. Put plainly: Cytotoxicity against human A549 cells by MTT assay. Type of assay: functional, cell-based.
The test system of another assay is Candida albicans. The assay is described as follows: Antifungal activity against Candida albicans ATCC 44506 after 24 hrs by standard microdilution broth technique. Type of assay: functional. The conditions noted are these: ATCC 44506, 24 h. In short, it runs like this:
(§1)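 Broth microdilution MIC in 50 μl total volume. C. albicans ATCC 44506 grown in Sabouraud dextrose broth at 37° for 24 h; Cr. neoformans ATCC 32045 in Emmon's modification of Sabouraud dextrose broth at 37° for 48 h. MIC taken as lowest drug concentration giving complete growth inhibition.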
A general note: Broth dilution looks for growth in wells or tubes with falling amounts of substance.

A further assay concerns Cryptococcus neoformans. The assay is described as follows: Antifungal activity against Cryptococcus neoformans ATCC 32045 after 48 hrs by standard microdilution broth technique. Type of assay: functional. The conditions noted are these: ATCC 32045, 48 h. The method, boiled down: as §1
Assay [1] can be described thus: Displacement of [125I]angiotensin 2 from angiotensin 2 receptor in rat aorta smooth muscle cell membrane by genesys gamma counting. The method, boiled down:
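Duplicate tubes: 0.88 nM (final) [125I]angiotensin II, membranes 75–125 μg/ml protein, 3 h at 25°; nonspecific with 1 μM unlabeled angiotensin II. GF/C filtration, gamma counting, nonlinear regression.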
(Displacement assays read how much labelled ligand stays bound in the presence of the test substance.)

The term IC50 denotes the concentration at which inhibition is half-maximal. In general, MIC refers to the smallest concentration in the dilution series that meets the test's criterion for growth inhibition. Read a high MIC as a less susceptible organism.

Values after ≈ are worked out from the molar mass of the structure shown.

For `CC1=CCC[C@@H](C)[C@]1(C)CC/C(C)=C/C(=O)N[C@@H]1CCCNC1=O` [SOLLASIN B], the IC50 in the assay with P388 amounted to 6 mg/L (≈ 18 µM); in the assay on A549, 17 mg/L (≈ 51.1 µM). Also, the MIC in the assay on Candida albicans worked out at 125 mg/L (≈ 376 µM); with Cryptococcus neoformans, 31.2 mg/L (≈ 93.8 µM).

As to `CC1=CC(=O)CC(C)(CC[C@]2(C)C(C)=CCC[C@H]2C)O1` (some centres undefined) [SOLLASIN E], the MIC in the assay on Candida albicans and against Cryptococcus neoformans was 25 mg/L (≈ 90.4 µM) in each case.

`COc1cc(/C=C(\C)CC[C@]2(C)C(C)=CCC[C@H]2C)oc(=O)c1` [SOLLASIN D]: the IC50 was 42 µM in assay [1], 5.5 mg/L (≈ 17.4 µM) in the assay with P388 and 11.3 mg/L (≈ 35.7 µM) in the assay with A549.

As to `CC1=CCC[C@@H](C)[C@]1(C)CC/C(C)=C/C(=O)N[C@@H]1CCCCNC1=O` [SOLLASIN C], the IC50 in assay [1] turned out to be 63 µM; in the assay on P388 it was 8.4 mg/L (≈ 24.2 µM); with A549 it was 11 mg/L (≈ 31.7 µM). In addition, the figures for the MIC in the assay with Candida albicans and against Cryptococcus neoformans were 31.2 mg/L (≈ 90 µM) and 15.6 mg/L (≈ 45 µM), respectively.
